# Tests used:
# Ileum [1] = experiment: Relaxant activity in potassium depolarized guinea pig ileum longitudinal smooth muscle assessed as inhibition of calcium-induced contraction at 5x10'-6 M relative to control; format: functional, Cavia porcellus; set-up: scale not given: the % may be the effect or the level left
# [2] = Negative chronotropic activity in guinea pig right atrium assessed as decrease in atrial rate at 10^-4 M relative to control; format: functional, Cavia porcellus, Cardiac atrium; set-up: scale not given: the % may be the effect or the level left
# Summary of the method: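 The read-out is decrease in rate of spontaneously beating isolated guinea pig right atrium at 10⁻⁴ M. It is expressed as percent change from control, n = 7−8.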
# [3] = Negative chronotropic activity in guinea pig right atrium assessed as decrease in atrial rate; format: functional, tissue-based; settings: Cavia porcellus, Cardiac atrium
# Summary of the method: (§1)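 Isolated guinea pig atria are used, with left atria driven at 1 Hz. Compounds are added cumulatively. EC50 is derived from log concentration−response curves by Litchfield–Wilcoxon probit analysis, n = 6−7. EC50 is not calculated when the maximal effect is below 50%.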
# Ileum [4] = experiment: Relaxant activity in potassium depolarized guinea pig ileum longitudinal smooth muscle assessed as inhibition of calcium-induced contraction; format: functional, tissue-based; settings: Cavia porcellus
# Summary of the method: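 K⁺-depolarized (80 mM) guinea pig ileum longitudinal smooth muscle is used. Calcium-induced contraction is measured with cumulative compound addition.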
# [5] = Negative inotropic activity in guinea pig left atrium assessed as decrease in developed tension at 10^-6 M relative to control; format: functional, Cavia porcellus, Cardiac atrium; set-up: scale not given: the % may be the effect or the level left
# Aorta [6] = experiment: Relaxant activity in potassium depolarized guinea pig aortic strips assessed as inhibition of calcium-induced contraction at 10^-4 M relative to control; format: functional, Cavia porcellus; set-up: scale not given: the % may be the effect or the level left
# Summary of the method: (§2)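 Guinea pig aortic strips and ileum longitudinal smooth muscle are depolarized with 80 mM K⁺. The read-out is percent inhibition of calcium-induced contraction. Aorta is tested at 10⁻⁴ M and ileum at 10⁻⁵ M.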
# [7] = Displacement of [3H]-PN200-110 from L-type calcium channel dihydropyridine binding site in Wistar rat cortex homogenate after 60 mins by liquid scintillation spectometric analysis; format: tissue-based
# Summary of the method: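 Competition binding on rat cortex homogenate with (+)-[5-methyl-3H]PN200-110. Compounds are dissolved in DMSO as 10⁻² M stocks and diluted in buffer. Six displacer concentrations are tested, each in triplicate. IC50 is obtained by −log probit analysis and Ki by the Prusoff method. Values are mean ± SEM of 3−5 separate experiments done in triplicate.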
# Cavia porcellus [8] = species: Cavia porcellus; experiment: Displacement of [3H]-PN200-110 from L-type calcium channel in Hartley guinea pig ventricular membrane […] after 90 mins relative to control
# HEK293 = experiment: Displacement of [3H]-PN200-110 from voltage-gated calcium channel subunit alpha Cav1.2a (unknown origin) expressed in HEK293 cells at 100 uM after 90 mins by liquid scintillation counting analysis relative to control; format: cell-based; settings: Homo sapiens
# [9] = Displacement of [3H]-PN200-110 from L-type calcium channel in Hartley guinea pig atrial membrane after 90 mins; format: cell membranes, Cavia porcellus, Cardiac atrium
# Summary of the method: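 Guinea pig atrial membranes are labelled at the 1,4-DHP site with (+)-[5-methyl-3H]PN200-110 at 0.5 nM. Competitor is added over 0.001−100 μM from 10⁻² M DMSO stocks diluted in buffer. Results are given as IC50 and Ki, mean ± SEM. Student's t-test is applied with P<0.001.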
# Rattus norvegicus = species: Rattus norvegicus; experiment: Displacement of [3H]-PN200-110 from L-type calcium channel dihydropyridine binding site in Wistar rat cortex homogenate at 100 uM after 60 mins by liquid scintillation spectometric analysis relative to control; format: tissue-based
# Summary of the method: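 Binding on rat cortex homogenate using (+)-[5-methyl-3H]PN200-110. The read-out is percent of maximal radioligand displacement at 100 μM test compound. Compounds are made up as 10⁻² M DMSO stocks and diluted in buffer. Values are from 3−5 separate experiments done in triplicate.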
# Cavia porcellus [10] = species: Cavia porcellus; experiment: Displacement of [3H]-PN200-110 from L-type calcium channel in Hartley guinea pig atrial membrane at 100 uM after 90 mins relative to control; format: cell membranes; settings: Cardiac atrium
# Ileum [11] = experiment: Relaxant activity in potassium depolarized guinea pig ileum longitudinal smooth muscle assessed as inhibition of calcium-induced contraction at 10^-5 M relative to control; format: functional, Cavia porcellus; set-up: scale not given: the % may be the effect or the level left; summary of the method: as §2
# [12] = Negative inotropic activity in guinea pig left atrium assessed as decrease in developed tension at 10^-5 M relative to control; format: functional, Cavia porcellus, Cardiac atrium; set-up: scale not given: the % may be the effect or the level left
# [13] = Displacement of [3H]-PN200-110 from L-type calcium channel in Hartley guinea pig ventricular membrane […] after 90 mins; set-up: species or system Cavia porcellus
# [14] = Displacement of [3H]-PN200-110 from voltage-gated calcium channel subunit alpha Cav1.2a (unknown origin) expressed in HEK293 cells after 90 mins by liquid scintillation counting analysis; format: cell-based, Homo sapiens
# Summary of the method: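 Intact HEK-293 cells stably transfected with a rabbit Cav1.2a (α1c-a) plasmid are used. They are incubated with 0.5 nM (+)-[5-methyl-3H]PN200-110 plus competitor at 0.001−100 μM, from 10⁻² M DMSO stocks diluted in buffer. IC50 values are given as mean ± SEM.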
# Ileum [15] = experiment: Relaxant activity in potassium depolarized guinea pig ileum longitudinal smooth muscle assessed as inhibition of calcium-induced contraction at 5x10'-5 M relative to control; format: functional, Cavia porcellus; set-up: scale not given: the % may be the effect or the level left
# [16] = Negative chronotropic activity in guinea pig right atrium assessed as decrease in atrial rate at 5x10'-5 M relative to control; format: functional, Cavia porcellus, Cardiac atrium; set-up: scale not given: the % may be the effect or the level left
# Aorta [17] = experiment: Relaxant activity in potassium depolarized guinea pig aortic strips assessed as inhibition of calcium-induced contraction at 5x10'-5 M relative to control; format: functional, Cavia porcellus; set-up: scale not given: the % may be the effect or the level left
# [18] = Selectivity ratio of EC50 for negative chronotropic activity in guinea pig right atrium to EC50 for negative inotropic activity in guinea pig left atrium; format: functional, Cavia porcellus, Cardiac atrium
# [19] = Negative chronotropic activity in guinea pig right atrium assessed as decrease in atrial rate at 5x10'-6 M relative to control; format: functional, Cavia porcellus, Cardiac atrium; set-up: scale not given: the % may be the effect or the level left
# [20] = Negative inotropic activity in guinea pig left atrium assessed as decrease in developed tension; format: functional, tissue-based; settings: Cavia porcellus, Cardiac atrium; summary of the method: as §1
# [21] = Negative inotropic activity in guinea pig left atrium assessed as decrease in developed tension at 10^-4 M relative to control; format: functional, Cavia porcellus, Cardiac atrium; set-up: scale not given: the % may be the effect or the level left
# Ileum [22] = experiment: Relaxant activity in potassium depolarized guinea pig ileum longitudinal smooth muscle assessed as inhibition of calcium-induced contraction at 5x10'-7 M relative to control; format: functional, Cavia porcellus; set-up: scale not given: the % may be the effect or the level left
# [23] = Negative chronotropic activity in guinea pig right atrium assessed as decrease in atrial rate at 10^-5 M relative to control; format: functional, Cavia porcellus, Cardiac atrium; set-up: scale not given: the % may be the effect or the level left
EC50 [3],IC50 (Ileum [4]),IC50 [7],Ki [7],%max (Cavia porcellus [8]),IC50 [9],Ki [9],%max (Rattus norvegicus),%max (Cavia porcellus [10]),IC50 [13],Ki [13],SMILES,Activity (Aorta [6]),%max (HEK293),IC50 [14],Ki [14],further results
40.5 µM,1.37 µM,–,–,–,–,–,–,–,–,–,COC(=O)C1=C(C)NC(C)=C(C(=O)OC)C1c1c(-c2cccs2)nc2sc(C)cn12,9%,–,–,–,Activity (Ileum [1]): 81%; Activity [2]: 70%; Activity [5]: 40%
–,–,1020 µM,340 µM,< 50%,0.12 µM,0.042 µM,60%,95%,–,–,COC(=O)C1=C(C)NC(C)=C(C(=O)OC)C1c1c(Cl)nc2sc(C)cn12,–,< 50%,–,–,–
28.4 µM,3.55 µM,–,–,–,–,–,–,–,–,–,COC(=O)C1=C(C)NC(C)=C(C(=O)OC)C1c1c(-c2cccnc2)nc2sccn12,36%,–,–,–,Activity (Ileum [11]): 91%; Activity [2]: 98%; Activity [12]: 25%
–,–,–,–,50%,0.065 µM,0.023 µM,–,53%,3.32 µM,1.16 µM,CCCc1cn2c(C3C(C(=O)OC)=C(C)NC(C)=C3C(=O)OC)c(-c3c(OC)ccc(OC)c3[N+](=O)[O-])nc2s1,–,55%,0.0044 µM,0.0016 µM,–
12.5 µM,16 µM,0.1 µM,0.059 µM,< 50%,0.022 µM,0.0048 µM,70%,52%,–,–,COC(=O)C1=C(C)NC(C)=C(C(=O)OC)C1c1c(-c2cccnc2)nc2sc(C)cn12,–,< 50%,–,–,Activity (Ileum [15]): 83%; Activity [5]: 18%; Activity [16]: 86%; Activity (Aorta [17]): 19%
–,–,0.35 µM,0.11 µM,93%,0.39 µM,0.14 µM,77%,50%,0.046 µM,0.016 µM,COC(=O)C1=C(C)NC(C)=C(C(=O)OC)C1c1c(-c2ccc(OC)c(OC)c2)nc2sccn12,–,55%,0.062 µM,0.023 µM,–
–,–,1.65 µM,0.52 µM,–,–,–,75%,–,–,–,COC(=O)C1=C(C)NC(C)=C(C(=O)OC)C1c1c(C(F)(F)F)nc2sccn12,–,–,–,–,–
2.16 µM,0.18 µM,–,–,–,–,–,–,–,–,–,COC(=O)C1=C(C)NC(C)=C(C(=O)OC)C1c1c(-c2c(Cl)csc2Cl)nc2sccn12,–,–,–,–,Ratio EC50 [18]: 47; Activity [19]: 77%; EC50 [20]: 0.046 µM; Activity [21]: 74%; Activity (Ileum [22]): 95%; Activity (Aorta [17]): 22%
2.63 µM,0.046 µM,0.24 µM,0.17 µM,91%,0.078 µM,0.017 µM,98%,76%,1.43 µM,0.51 µM,CCOC(=O)C1=C(C)NC(C)=C(C(=O)OCC)C1c1c(-c2cc(OC)ccc2OC)nc2sccn12,29%,94%,0.86 µM,0.3 µM,EC50 [20]: 1.16 µM; Activity [21]: 93%; Activity (Ileum [22]): 85%; Activity [23]: 88%
–,–,0.21 µM,0.16 µM,< 50%,0.12 µM,0.044 µM,56%,65%,–,–,COC(=O)C1=C(C)NC(C)=C(C(=O)OC)C1c1c(-c2cc(OC)ccc2OC)nc2sccn12,–,< 50%,–,–,–

# Reference: ChEMBL document CHEMBL2380289, “Ligand based approach to L-type calcium channel by imidazo[2,1-b]thiazole-1,4-dihydropyridines: from heart activity to brain affinity” (J Med Chem, 2013)
